Data published in ChEMBL document CHEMBL1158847, “Litebamine N-homologues: preparation and anti-acetylcholinesterase activity” (J Nat Prod, 1998).

Molecular target: Acetylcholinesterase (Electrophorus electricus, UniProt O42275)
Sequence (O42275 whole entry): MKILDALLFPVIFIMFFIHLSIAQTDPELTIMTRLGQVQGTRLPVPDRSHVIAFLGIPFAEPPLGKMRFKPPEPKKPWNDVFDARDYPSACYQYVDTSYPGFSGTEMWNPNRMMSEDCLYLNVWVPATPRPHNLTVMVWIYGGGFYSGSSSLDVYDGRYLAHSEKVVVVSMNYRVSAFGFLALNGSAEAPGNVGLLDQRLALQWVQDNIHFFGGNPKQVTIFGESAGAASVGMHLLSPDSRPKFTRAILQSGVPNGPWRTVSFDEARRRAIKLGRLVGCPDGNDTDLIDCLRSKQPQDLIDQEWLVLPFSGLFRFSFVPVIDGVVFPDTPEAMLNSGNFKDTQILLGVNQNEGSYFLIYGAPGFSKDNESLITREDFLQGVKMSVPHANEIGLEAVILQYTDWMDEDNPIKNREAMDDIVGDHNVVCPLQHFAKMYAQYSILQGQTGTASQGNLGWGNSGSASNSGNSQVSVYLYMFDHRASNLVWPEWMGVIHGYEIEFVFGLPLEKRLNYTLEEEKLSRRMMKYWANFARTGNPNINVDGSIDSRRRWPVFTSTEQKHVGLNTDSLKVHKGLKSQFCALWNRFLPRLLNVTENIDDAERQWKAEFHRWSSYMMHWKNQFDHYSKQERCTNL
Assay: Inhibition of electric eel AChE by colorimetric method
Settings: not given
How it was run: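 Ellman colorimetric assay. Enzyme 0.125 U preincubated 2 min at 37 °C with test samples and DTNB 0.3 mM in 0.1 M phosphate buffer, pH 8.0. Reaction started with 0.5 mM […]. Absorbance followed at 412 nm over time. IC50 taken from dose-response curves of at least four concentrations spanning 0-90% inhibition.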
Work on `CCCN1CCc2c(c(O)c(OC)c3c2ccc2cc(O)c(OC)cc23)C1` yielded an IC50 of 7.21 µM.
`CCC[N+]1(C)CCc2c(c(O)c(OC)c3c2ccc2cc(O)c(OC)cc23)C1` (stereo not given) gave an IC50 of 2.79 µM.
`CCCNCCc1cc(O)c(OC)c2c1ccc1cc(O)c(OC)cc12` showed an IC50 of 107 µM.
Compound `CCCCNCCc1cc(O)c(OC)c2c1ccc1cc(O)c(OC)cc12` has an IC50 of 111 µM.
Compound `COc1cc2c(ccc3c(CCNCC(C)C)cc(O)c(OC)c32)cc1O` has an IC50 of 62 µM.
`COc1cc2c(ccc3c(CCNC(C)C)cc(O)c(OC)c32)cc1O` showed an IC50 of 72 µM.
`COc1cc2c(ccc3c4c(c(O)c(OC)c32)CN(Cc2ccccc2)CC4)cc1O` showed an IC50 of 10.7 µM.
Compound `CCCCN1CCc2c(c(O)c(OC)c3c2ccc2cc(O)c(OC)cc23)C1` has an IC50 of 7.79 µM.
Compound `C=CCN1CCc2c(c(O)c(OC)c3c2ccc2cc(O)c(OC)cc23)C1` has an IC50 of 15.8 µM.
Compound `CCNCCc1cc(O)c(OC)c2c1ccc1cc(O)c(OC)cc12` has an IC50 of 27.2 µM.
For `COc1cc2c(ccc3c4c(c(O)c(OC)c32)CN(C(C)C)CC4)cc1O`, the IC50 was 6.8 µM.
With `COc1cc2c(ccc3c4c(c(O)c(OC)c32)CN(CC(C)C)CC4)cc1O` the IC50 was 6.51 µM.
With `CCN1CCc2c(c(O)c(OC)c3c2ccc2cc(O)c(OC)cc23)C1` the IC50 was 14.5 µM.
For `COc1cc2c(ccc3c4c(c(O)c(OC)c32)CN(C)CC4)cc1O` [LITEBAMINE], the IC50 was 22 µM.

Tested on: not listed separately
Assay: Antiplatelet activity against rabbit platelets assessed as inhibition of arachidonic acid-induced thromboxane B2 formation at 15 uM
Type: functional
Settings: Oryctolagus cuniculus, Platelet
`COc1cc2c(ccc3c4c(c(O)c(OC)c32)CN(C)CC4)cc1O` [LITEBAMINE] showed an inhibition at 15 µM of 77%.
